According to ChEMBL document CHEMBL1122774, “Tri- and tetrapeptide analogues of kinins as potential renal vasodilators” (J Med Chem, 1984):
Square brackets hold non-standard residues; d marks the D form. Peptide text beside a SMILES is read from it. * marks the point of attachment. ξ: configuration not given here. Hydrocinnamoyl = O=C(CCc1ccccc1)*; ξαMeF = CC(N)(Cc1ccccc1)C(=O)O

Assays:
[1] = test system: Canis familiaris; assay: Renal vasodilator activity in anesthetized dogs and percent change in mean arterial blood pressure (MABP) was determined at 3 ug/kg min; assay type: functional, Canis lupus familiaris
Method in brief: (§1)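 Primary screen in anesthetized dogs (7-17 kg). Drug infused separately at 3, 30 and 300 µg/(kg min), each infusion lasting 5 min, at about 15-min intervals. Read-outs are renal blood flow, mean arterial blood pressure, heart rate, and RVR (MABP / mean RBF), as percent change. Significance thresholds are defined per number of dogs; n = 1-3 dogs.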

[2] = test system: Canis familiaris; assay: Renal vasodilator activity in anesthetized dogs and percent change in heart rate (HR) was determined at 3 ug/kg min; assay type: functional, Canis lupus familiaris; method in brief: as §1
[3] = test system: Canis familiaris; assay: Renal vasodilator activity in anesthetized dogs and percent change in heart rate (HR) was determined at 30 ug/kg min; assay type: functional, Canis lupus familiaris; method in brief: as §1
[4] = test system: Canis familiaris; assay: Renal vasodilator activity in anesthetized dogs and percent change in renal blood flow (RBF) was determined at 30 ug/kg min; assay type: functional, Canis lupus familiaris, Kidney; method in brief: as §1
[5] = test system: Canis familiaris; assay: Renal vasodilator activity in anesthetized dogs and percent change in renal vascular resistance (RVR) was determined at 3 ug/kg min; assay type: functional, Canis lupus familiaris; method in brief: as §1
[6] = test system: Canis familiaris; assay: Renal vasodilator activity in anesthetized dogs and percent change in renal blood flow (RBF) was determined at 300 ug/kg min; assay type: functional, Canis lupus familiaris, Kidney; method in brief: as §1
[7] = test system: Canis familiaris; assay: Renal vasodilator activity in anesthetized dogs and percent change in mean arterial blood pressure (MABP) was determined at 300 ug/kg min; assay type: functional, Canis lupus familiaris; method in brief: as §1
[8] = test system: Canis familiaris; assay: Renal vasodilator activity in anesthetized dogs and percent change in renal vascular resistance (RVR) was determined at 300 ug/kg min; assay type: functional, Canis lupus familiaris; method in brief: as §1
[9] = test system: Canis familiaris; assay: Renal vasodilator activity in anesthetized dogs and percent change in heart rate (HR) was determined at 300 ug/kg min; assay type: functional, Canis lupus familiaris; method in brief: as §1
[10] = test system: Canis familiaris; assay: Renal vasodilator activity in anesthetized dogs and percent change in renal vascular resistance (RVR) was determined at 30 ug/kg min; assay type: functional, Canis lupus familiaris; method in brief: as §1
[11] = test system: Canis familiaris; assay: Renal vasodilator activity in anesthetized dogs and percent change in mean arterial blood pressure (MABP) was determined at 30 ug/kg min; assay type: functional, Canis lupus familiaris; method in brief: as §1
[12] = test system: Canis familiaris; assay: Renal vasodilator activity in anesthetized dogs and percent change in renal blood flow (RBF) was determined at 3 ug/kg min; assay type: functional, Canis lupus familiaris, Kidney; method in brief: as §1

Compound | Change [1] | Change [2] | Change [3] | Change [4] | Change [5] | Change [6] | Change [7] | Change [8] | Change [9] | Change [10] | Change [11] | Change [12]
CC(Cc1ccccc1)(NC(=O)[C@@H]1CCCN1)C(=O)N[C@@H](CCCN=C(N)N)C(=O)O (stereo partly specified) (H-Pro-[ξαMeF]-Arg-OH) | 1% | -0.7% | 0% | 9.3% | 0.3% | 7.3% | -0.7% | -5.3% | 0% | -7.3% | -0.3% | 1.3%
N=C(N)NCCC[C@H](NC(=O)[C@@H](Cc1ccccc1)NC(=O)[C@@H]1CCCN1C(=O)CCCc1ccccc1)C(=O)O | 0% | -3% | 0% | 2% | -3% | 4% | 0% | -4% | -2% | -1% | 1% | 3%
CC(Cc1ccccc1)(NC(=O)[C@@H]1CCCN1C(=O)CCCc1ccccc1)C(=O)N[C@@H](CCCN=C(N)N)C(=O)O (stereo partly specified) | 3% | -3.6% | 0% | 4.6% | 3% | 1% | 1% | 0% | -1% | -1.8% | 2.8% | 0%
N=C(N)NCCC[C@H](NC(=O)[C@H](Cc1ccccc1)NC(=O)[C@@H]1CCCN1)C(=O)O (H-Pro-Phe-Arg-OH) | -1% | -6% | 3% | 3% | -5% | -3% | -4% | 0% | 6% | -2% | 1% | 4%
CC(Cc1ccccc1)(NC(=O)[C@@H]1CCCN1C(=O)CCCCc1ccccc1)C(=O)N[C@@H](CCCN=C(N)N)C(=O)O (stereo partly specified) | 1% | -1% | -1% | 1% | -2% | 3% | 1% | -2% | 6% | 1% | 3% | 4%
CC(Cc1ccccc1)(NC(=O)[C@@H]1CCCN1C(=O)CCc1ccccc1)C(=O)N[C@@H](CCCN=C(N)N)C(=O)O (stereo partly specified) (Hydrocinnamoyl-Pro-[ξαMeF]-Arg-OH) | -2% | 8% | 1% | 2% | -7% | 1% | 1% | 0% | -1% | -5% | -3% | 5%
CC(Cc1ccccc1)(NC(=O)[C@@H]1CCCN1C(=O)CCCc1ccc(O)cc1)C(=O)N[C@@H](CCCN=C(N)N)C(=O)O (stereo partly specified) | -4% | 0% | 0% | 12% | -12% | 11% | 0% | -11% | 0% | -9% | 2% | 8%
N=C(N)NCCC[C@H](NC(=O)[C@H](Cc1ccccc1)NC(=O)[C@@H]1CCCN1C(=O)CCCc1ccccc1)C(=O)O | 1% | 2% | 1.7% | 4% | -5.7% | -1.7% | -0.7% | 1% | -1.7% | -3.7% | 0.3% | 5.3%
